Active and inactive are the calls of the source. The rule behind the calls is not given here. A value given as a limit tells only on which side of the number the result lay.

For test [1], the target named is DNA topoisomerase 2-alpha (Homo sapiens) (UniProt P11388). Put plainly: Inhibition of human topoisomerase 2-mediated decatenation of kinetoplast DNA at 100 uM after 15 mins by agarose gel electrophoresis. Put shortly: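 ATP-dependent kDNA decatenation by 1 unit Topo II in 50 mM Tris-HCl pH 7.7, 50 mM KCl, 5 mM MgCl2, 1 mM ATP, 0.5 mM DTT, 0.5 mM EDTA and BSA, run for 15 min at 37 °C. Stopped with 10% SDS, then run on 1% agarose in TAE at 4 V/cm for 1 h and stained with ethidium bromide.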
Chain of DNA topoisomerase 2-alpha (Homo sapiens) (P11388 whole entry): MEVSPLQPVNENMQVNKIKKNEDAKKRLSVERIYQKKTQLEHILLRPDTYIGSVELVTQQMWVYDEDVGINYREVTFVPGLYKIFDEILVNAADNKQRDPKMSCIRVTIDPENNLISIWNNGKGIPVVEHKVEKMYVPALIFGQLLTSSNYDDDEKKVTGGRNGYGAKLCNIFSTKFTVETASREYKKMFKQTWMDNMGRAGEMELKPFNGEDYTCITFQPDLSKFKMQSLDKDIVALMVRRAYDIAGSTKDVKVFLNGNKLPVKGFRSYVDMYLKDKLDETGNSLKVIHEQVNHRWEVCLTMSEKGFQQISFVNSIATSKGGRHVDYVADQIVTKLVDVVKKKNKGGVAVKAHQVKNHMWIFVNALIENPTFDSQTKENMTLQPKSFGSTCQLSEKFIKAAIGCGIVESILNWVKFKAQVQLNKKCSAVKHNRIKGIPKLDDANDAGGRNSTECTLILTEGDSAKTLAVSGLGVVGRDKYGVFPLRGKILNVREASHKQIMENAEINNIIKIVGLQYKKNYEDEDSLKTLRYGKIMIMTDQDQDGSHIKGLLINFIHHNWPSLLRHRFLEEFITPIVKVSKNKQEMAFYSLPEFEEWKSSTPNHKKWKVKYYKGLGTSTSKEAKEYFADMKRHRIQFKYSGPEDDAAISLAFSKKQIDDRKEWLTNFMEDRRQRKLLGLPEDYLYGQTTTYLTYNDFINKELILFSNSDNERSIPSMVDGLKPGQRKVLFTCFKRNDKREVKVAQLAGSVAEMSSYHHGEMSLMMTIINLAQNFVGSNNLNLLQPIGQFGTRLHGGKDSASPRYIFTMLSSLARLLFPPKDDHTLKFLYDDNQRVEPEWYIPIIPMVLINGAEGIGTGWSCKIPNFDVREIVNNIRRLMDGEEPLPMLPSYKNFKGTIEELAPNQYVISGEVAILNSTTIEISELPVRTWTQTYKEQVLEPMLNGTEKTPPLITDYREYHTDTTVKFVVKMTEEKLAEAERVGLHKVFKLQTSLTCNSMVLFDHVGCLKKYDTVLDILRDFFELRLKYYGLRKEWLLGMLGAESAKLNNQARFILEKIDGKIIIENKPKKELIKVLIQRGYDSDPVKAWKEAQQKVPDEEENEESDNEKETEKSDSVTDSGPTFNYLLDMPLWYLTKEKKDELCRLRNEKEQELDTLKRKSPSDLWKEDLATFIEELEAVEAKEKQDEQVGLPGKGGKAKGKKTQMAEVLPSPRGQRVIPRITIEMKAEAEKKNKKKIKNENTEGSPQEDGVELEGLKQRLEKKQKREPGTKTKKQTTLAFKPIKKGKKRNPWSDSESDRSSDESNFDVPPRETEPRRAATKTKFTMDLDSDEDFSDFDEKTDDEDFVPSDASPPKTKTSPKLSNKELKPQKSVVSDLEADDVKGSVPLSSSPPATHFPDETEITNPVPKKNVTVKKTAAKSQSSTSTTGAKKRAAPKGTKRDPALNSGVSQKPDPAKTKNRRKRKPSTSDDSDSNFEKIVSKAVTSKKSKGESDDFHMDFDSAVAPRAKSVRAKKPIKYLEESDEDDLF

Another test concerns MCF7. As to the kind of experiment: Cytotoxicity against human MCF7 cells after 72 hrs by sulforhodamine B and MTT assay. The class given is functional, cell-based. To be noted: MCF7, 72 h. Put shortly: (§1)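 Log-phase cells were plated overnight and exposed for 72 h to a 5-concentration gradient, in triplicate wells. SRB arm: 10% cold TCA fixation for 1 h at 4 °C, 4 mg/ml SRB in 1% acetic acid for 15 min, dye dissolved in 10 mM Tris-HCl, read at 520 nm. MTT arm: 5 mg/mL MTT for 4 h at 37 °C, SDS-isobutanol-HCl solubilisation for 12–20 h, read at 570 nm. IC50 by Logit method from at least 3 independent tests.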

In test [2] the test system is KB. Put plainly: Cytotoxicity against human KB cells after 72 hrs by sulforhodamine B and MTT assay. The class given is functional, cell-based. The essentials: as §1
(Tetrazolium assays rely on reduction of a dye to a coloured formazan, in cell work by metabolically active cells.)

In test [3] the test system is HCT-116. As to the kind of experiment: Cytotoxicity against human HCT116 cells after 72 hrs by sulforhodamine B and MTT assay. The class given is functional, cell-based. To be noted: HCT-116, 72 h. The essentials: as §1
In test [4] the test system is HL-60. As to the kind of experiment: Induction of apoptosis in human HL60 cells assessed as DNA fragmentation at 10 uM after 36 hrs by gel electrophoresis. The class given is functional, cell-based. Put shortly:
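HL-60 cells were seeded and exposed to compound for 36 h. Harvested cells were lysed with an equal volume of 1.2% SDS, and the fragmented DNA was extracted and resolved by gel electrophoresis.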

In test [5] the test system is HL-60. Put plainly: Cell cycle arrest in human HL60 cells assessed as accumulation at G2/M phase at 10 uM after 24 hrs using propidium iodide stain by FACS-flow cytometry (reference value: 22.6%). The class given is functional. In general terms: A flow cytometer gives signals particle by particle.
For test [6], the system named is HCT-116. Put plainly: Cell cycle arrest in human HCT116 cells assessed as accumulation at G0/G1 phase at 1 to 10 uM after 24 hrs using propidium iodide stain by FACS-flow cytometry. The class given is functional, cell-based.
Test [7] concerns HL-60. As to the kind of experiment: Cell cycle arrest in human HL60 cells assessed as accumulation at G2/M phase at 1 uM after 24 hrs using propidium iodide stain by FACS-flow cytometry (reference value: 22.6%). The class given is functional.
Test [8] deals with HCT-116. As to the kind of experiment: Cell cycle arrest in human HCT116 cells assessed as accumulation at G2/M phase at 1 to 10 uM after 24 hrs using propidium iodide stain by FACS-flow cytometry. The class given is functional, cell-based.
For test [9], the system named is HL-60. Put plainly: Cell cycle arrest in human HL60 cells assessed as accumulation at G0/G1 phase at 1 uM after 24 hrs using propidium iodide stain by FACS-flow cytometry (reference value: 39%). The class given is functional.
Test [10] deals with HL-60. Put plainly: Cell cycle arrest in human HL60 cells assessed as accumulation at S phase at 10 uM after 24 hrs using propidium iodide stain by FACS-flow cytometry (reference value: 38.4%). The class given is functional.
In test [11] the test system is HL-60. Put plainly: Cell cycle arrest in human HL60 cells assessed as accumulation at S phase at 1 uM after 24 hrs using propidium iodide stain by FACS-flow cytometry (reference value: 38.4%). The class given is functional.
The subject of test [12] is HL-60. Put plainly: Cell cycle arrest in human HL60 cells assessed as accumulation at G0/G1 phase at 10 uM after 24 hrs using propidium iodide stain by FACS-flow cytometry (reference value: 39%). The class given is functional.
For test [13], the system named is KB. As to the kind of experiment: Cytotoxicity against vincristine-selected multi drug-resistant human KB cells after 72 hrs by sulforhodamine B and MTT assay. The class given is functional, cell-based. The essentials: (§2)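 Log-phase cells were seeded, preincubated (overnight for SRB, 24 h for MTT), then given a five-concentration gradient in triplicate wells for 72 h. For MTT, reagent was added for 4 h at 37 °C, solubilized in SDS-isobutanol-HCl for 12-20 h, and read at 570 nm. IC50 was derived by the Logit method from at least 3 independent tests.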

In test [14] the test system is KB. Put plainly: Resistance index, ratio of IC50 for vincristine-selected multi drug-resistant human KB cells to IC50 for human KB cells. The class given is functional. Put shortly: (§3)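 Resistance factor is the IC50 in the resistant line divided by the IC50 in the parental line. Both IC50s come from 72 h SRB/MTT growth-inhibition assays, derived by the Logit method from at least 3 independent tests.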

The subject of test [15] is K562. As to the kind of experiment: Resistance index, ratio of IC50 for adriamycin-selected multi drug-resistant human K562 cells to IC50 for human K562 cells. The class given is functional. The essentials: as §3
The test system of test [16] is K562. As to the kind of experiment: Cytotoxicity against adriamycin-selected multi drug-resistant human K562 cells after 72 hrs by sulforhodamine B and MTT assay. The class given is functional, cell-based. To be noted: K562, 72 h. Put shortly: as §2
Test [17] relates to K562. Put plainly: Cytotoxicity against human K562 cells after 72 hrs by sulforhodamine B and MTT assay. The class given is functional, cell-based. To be noted: K562, 72 h. The essentials:
as §2

Take `COc1cc2c(O[C@H]3O[C@@H](C)[C@@H](O)[C@@H](O)[C@@H]3O)c3c(c(-c4ccc5c(c4)OCO5)c2cc1OC)C(=O)OC3` [PATENTIFLORIN B]: the inhibition result in test [1] was “inactive”. Further, the IC50 (commonly the point on the concentration scale where inhibition reaches its midpoint) is 1420 nM in the test on MCF7, above 10000 nM in the test with KB [2] and above 10000 nM in the test with HCT-116 [3]. Further, in the test with HL-60 [4], the outcome was Active.
As for `COc1cc2c(O[C@@H]3O[C@H](C)[C@H](O)[C@H](O)[C@H]3O)c3c(c(-c4ccc5c(c4)OCO5)c2cc1OC)C(=O)OC3`, in test [1], the inhibition result is “inactive”. Besides, the Activity with HL-60 [5] stood at 24.9%; in the test on HL-60 [7], 31.5%; in the test on HL-60 [9], 38.6%; in the test on HL-60 [10] it was 34.6%; in the test on HL-60 [11], 30%; in the test on HL-60 [12], 40.5%. For the same compound, the outcome in the test with HCT-116 [6] and with HCT-116 [8] was inactive. In addition, the concentration for half-maximal inhibition (IC50) in the test with MCF7 is 1810 nM; in the test on KB [2], 3050 nM; in the test with HCT-116 [3], 6430 nM. The result with HL-60 [4] was Active.
On to `COc1cc2c(O[C@@H]3O[C@H](CO)[C@@H](O)[C@H](O)[C@H]3O)c3c(c(-c4ccc5c(c4)OCO5)c2cc1OC)C(=O)OC3`, for which the inhibition result in [1] was “inactive”. Further, the half-inhibitory concentration (IC50) is 2440 nM in the test on MCF7, above 10000 nM in the test with KB [2] and 9670 nM in the test with HCT-116 [3].
Take `COc1cc2c(O[C@H]3O[C@@H](C)[C@@H](OC(C)=O)[C@@H](O)[C@@H]3O)c3c(c(-c4ccc5c(c4)OCO5)c2cc1OC)C(=O)OC3` [4'-O-ACETYLPATENTIFLORIN B]: the inhibition result in test [1] is “Active”. The IC50 in the test with MCF7 stood at 110 nM; with KB [2], 140 nM; in the test on HCT-116 [3], 270 nM.
For `COc1cc2c(O[C@@H]3O[C@@H]4CO[C@@H](C(C)C)O[C@H]4[C@H](O)[C@H]3O)c3c(c(-c4ccc5c(c4)OCO5)c2cc1OC)C(=O)OC3`, in that order: “Active”, 0.2 nM, 0.6 nM and 16 nM.
With `CC[C@]1(O)C[C@H]2CN(CCc3c([nH]c4ccccc34)[C@@](C(=O)OC)(c3cc4c(cc3OC)N(C=O)[C@H]3[C@@](O)(C(=O)OC)[C@H](OC(C)=O)[C@]5(CC)C=CCN6CC[C@]43[C@@H]65)C2)C1` [VINCRISTINE], the IC50 in the test on KB [13] amounted to 1610 nM; with KB [2], 3 nM. In the test with KB [14], the “Ratio IC50” value is 536.7.
As to `COc1cc2c(O[C@@H]3O[C@H](COCc4ccccc4)[C@@H](O)[C@H](O)[C@H]3O)c3c(c(-c4ccc5c(c4)OCO5)c2cc1OC)C(=O)OC3`, the inhibition result in test [1] was “Active”. Moreover, the values for the 50% inhibitory concentration (IC50) with MCF7, in the test with KB [2] and in the test on HCT-116 [3] were 28 nM, 15 nM and 36 nM, respectively.
With `COc1cccc2c1C(=O)c1c(O)c3c(c(O)c1C2=O)C[C@@](O)(C(=O)CO)C[C@@H]3O[C@H]1C[C@H](N)[C@H](O)[C@H](C)O1` [DOXORUBICIN], in the test with K562 [15], the “Ratio IC50” value was found to be 132.2.
In the case of `COC[C@H]1O[C@@H](Oc2c3c(c(-c4ccc5c(c4)OCO5)c4cc(OC)c(OC)cc24)C(=O)OC3)[C@H](O)[C@@H](O)[C@H]1O`, the inhibition result in [1] is “inactive”. The IC50 with MCF7 is above 10000 nM; in the test on KB [2] it was 4100 nM; with HCT-116 [3], above 10000 nM.
`COc1cc([C@@H]2c3cc4c(cc3[C@@H](O[C@@H]3O[C@@H]5CO[C@@H](C)O[C@H]5[C@H](O)[C@H]3O)[C@H]3COC(=O)[C@H]23)OCO4)cc(OC)c1O` [ETOPOSIDE]: the inhibition entry in test [1] is “inactive”. The “Ratio IC50” value is given as 47.1 with K562 [15] and 180.3 in the test with KB [14]. Besides, the IC50 was 1090 nM in the test on MCF7; 243000 nM in the test with K562 [16]; 153000 nM with KB [13]; 850 nM in the test with KB [2]; 5160 nM with K562 [17]; 910 nM in the test with HCT-116 [3].
Take `COc1cc2c(O[C@@H]3OC[C@H](O)[C@H](O)[C@H]3O)c3c(c(-c4ccc5c(c4)OCO5)c2cc1OC)C(=O)OC3` [ACUTISSIMALIGNAN A]: the inhibition result in [1] is “inactive”. Moreover, the results for the IC50 in the test on MCF7, in the test with KB [2] and in the test on HCT-116 [3] were above 10000 nM, 6880 nM and above 10000 nM, respectively.
`COc1cc2c(O[C@@H]3O[C@H](CO)[C@H](O)[C@H](O)[C@H]3O)c3c(c(-c4ccc5c(c4)OCO5)c2cc1OC)C(=O)OC3`: the inhibition entry in [1] is “inactive”. Further, the values for the concentration for half-maximal inhibition (IC50) in the test on MCF7, in the test on KB [2] and with HCT-116 [3] were 4110 nM, 4890 nM and above 10000 nM, respectively.
For `COC[C@H]1O[C@@H](Oc2c3c(c(-c4ccc5c(c4)OCO5)c4cc(OC)c(OC)cc24)C(=O)OC3)[C@H](O)[C@@H](O)[C@@H]1O`, in that order: “inactive”, above 10000 nM, 4500 nM and above 10000 nM.
On to `COc1cc2c(O)c3c(c(-c4ccc5c(c4)OCO5)c2cc1OC)C(=O)OC3` [DIPHYLLIN], for which the inhibition result in test [1] was “Active”. The figures for the “Ratio IC50” value with K562 [15] and with KB [14] were 14.1 and 4, respectively. Also, the IC50 in the test on MCF7 was found to be 540 nM; in the test on K562 [16] it was 23500 nM; in the test on KB [13], 3150 nM; with KB [2] it was 780 nM; in the test on K562 [17] it was 1670 nM; in the test with HCT-116 [3], 3540 nM.
In the case of `COc1cc2c(O[C@@H]3O[C@@H]4COC(C)(C)O[C@H]4[C@H](O)[C@H]3O)c3c(c(-c4ccc5c(c4)OCO5)c2cc1OC)C(=O)OC3`, the inhibition result in [1] was “Active”. The values for the IC50 in the test on MCF7, with KB [2] and in the test with HCT-116 [3] were 53 nM, 10 nM and 43 nM, respectively.

Source of the values: ChEMBL document CHEMBL1926616, “Design, synthesis and biological evaluation of novel glycosylated diphyllin derivatives as topoisomerase II inhibitors” (Eur J Med Chem, 2012).
